ChEMBL document CHEMBL1121627, “Structure--activity relationships in a series of novel 3,4-dihydro-4-oxopyrimido[4,5-b]quinoline-2-carboxylic acid antiallergy agents” (1980)
The source made the active and inactive calls.

Legend:
Rattus norvegicus [1] = assay: Antiallergic activity against reagin induced passive cutaneous anaphylaxis reaction in rats upon intravenous administration.; type: functional
In short: (§1)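 Rat passive cutaneous anaphylaxis. Just before challenge, controls for antihistamine, antiserotonin or nonspecific blockade are given intradermally: 60 µg histamine dihydrochloride and 0.5 µg serotonin-creatinine sulfate. Challenge is iv, 5 mg egg albumin with 2.5 mg Evan's Blue, given immediately after iv drug or 5 min after oral drug. Site scores are summed per group of 5 or 7 and expressed as % inhibition versus control. ED50 is taken from a by-eye dose-response curve, or from least-squares regression when n is larger.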

Rattus norvegicus [2] = assay: The compound was evaluated for antiallergic activity against reagin induced passive cutaneous anaphylaxis reaction in rats upon peroral administration. at this dose the compound tested was found inactive; type: functional; conditions: po; in short: as §1
Rattus norvegicus [3] = assay: Antiallergic activity against reagin induced passive cutaneous anaphylaxis reaction in rats upon peroral administration.; type: functional; conditions: po; in short: as §1
Rattus norvegicus [4] = assay: The compound was evaluated for antiallergic activity against reagin induced passive cutaneous anaphylaxis reaction in rats upon peroral administration; at this dose the compound tested was found inactive; type: functional; conditions: po; in short: as §1
Rattus norvegicus [5] = assay: The compound was evaluated for antiallergic activity against reagin induced passive cutaneous anaphylaxis reaction in rats upon peroral administration, the dose at which the compound was tested and found inactive; type: functional; conditions: po; in short: as §1
Rattus norvegicus [6] = assay: Inhibition of plasma histamine release induced by antigen challenge in rats assively sensitized with homologus antisera at an iv dose of 0.1 mg/kg; type: functional
Cavia porcellus = assay: Bronchoconstrictive effect of histamine aerosol in conscious guinea pigs at an iv dose of 30 mg/kg; Bronchoconstrictive effect is unaltered; type: functional, organism-based; design: dose 30 mg/kg
Rattus norvegicus [7] = assay: The compound was evaluated for antiallergic activity against reagin induced passive cutaneous anaphylaxis reaction in rats upon peroral administration, pH dependent, more active when administered in solution of pH>/=10; type: functional; conditions: po; in short: as §1
Rattus norvegicus [8] = assay: The compound was evaluated for antiallergic activity against reagin induced passive cutaneous anaphylaxis reaction in rats upon peroral administration, at this dose the compound tested was found inactive, and is highly active at the same dose if ad ministered in solution of pH >/=10; type: functional; conditions: po; in short: as §1
Rattus norvegicus [9] = assay: The compound was evaluated for antiallergic activity against reagin induced passive cutaneous anaphylaxis reaction in rats upon peroral administration; highest dose at which the compound was tested and found inactive; type: functional; conditions: po; in short: as §1

Row | SMILES | ED50 (Rattus norvegicus [1]) | ED50 (Rattus norvegicus [3]) | further results
1 | CCNC(=O)c1nc(O)c2cc3cc(OC)c(OC)cc3nc2n1 | 3 mg/kg |  | 
2 | CCOC(=O)c1nc(O)c2cc3cc(OC)c(OCc4ccccc4)cc3nc2n1 | 0.8 mg/kg |  | ED50 (Rattus norvegicus [2]): > 30 mg/kg
3 | CNC(=O)c1nc(O)c2cc3cc(OC)c(OC)cc3nc2n1 | 3 mg/kg |  | 
4 | CCCCOC(=O)c1nc(O)c2cc3cc(OC)c(OC)cc3nc2n1 | 0.003 mg/kg | 10 mg/kg | 
5 | CCOC(=O)c1nc(O)c2cc3cc(OCc4ccccc4)c(OC)cc3nc2n1 | 3 mg/kg |  | ED50 (Rattus norvegicus [4]): > 10 mg/kg
6 | NC(=O)c1nc(O)c2cc3ccccc3nc2n1 | 1.3 mg/kg | 60 mg/kg | 
7 | COc1cc2cc3c(O)nc(C(N)=O)nc3nc2cc1OC | 3 mg/kg | 30 mg/kg | 
8 | CCOC(=O)c1nc(O)c2cc3cc(OCc4ccccc4)ccc3nc2n1 | 0.9 mg/kg | 10 mg/kg | 
9 | CCOC(=O)c1nc(O)c2cc3ccccc3nc2n1 | 0.1 mg/kg | 3 mg/kg | 
10 | CCOC(=O)c1nc(O)c2cc3cc([S+](C)[O-])ccc3nc2n1 (centres undefined) | 0.2 mg/kg | 30 mg/kg | 
11 | CCOC(=O)Cn1c(C(=O)OCC)nc2nc3cc(OC)c(OC)cc3cc2c1=O | 3 mg/kg |  | 
12 | CCOC(=O)CCCn1c(C(=O)OCC)nc2nc3cc(OC)c(OC)cc3cc2c1=O | 0.1 mg/kg |  | ED50 (Rattus norvegicus [5]): > 10 mg/kg
13 | CCOC(=O)c1nc(O)c2cc3cc(F)ccc3nc2n1 | 0.3 mg/kg | 30 mg/kg | 
14 | COc1cc2cc3c(O)nc(-c4ccccc4)nc3nc2cc1OC | 3 mg/kg |  | 
15 | CCOC(=O)c1nc(=O)c2cc3cc(OC)c(OC)cc3nc2[nH]1 [PIROLATE] | 0.007 mg/kg | 1 mg/kg | inhibition in vivo at 0.1 mg/kg (Rattus norvegicus [6]): 92%; Activity (Cavia porcellus): inactive
16 | CCOC(=O)c1nc(O)c2cc3cc(OC(C)=O)c(OC)cc3nc2n1 | 0.007 mg/kg |  | ED50 (Rattus norvegicus [7]): 10 mg/kg
17 | O=C(O)c1nc2nc3ccccc3cc2c(=O)[nH]1 | 0.2 mg/kg | 25 mg/kg | 
18 | CCOC(=O)c1nc(O)c2cc3cc(O)ccc3nc2n1 | 0.7 mg/kg |  | ED50 (Rattus norvegicus [7]): 10 mg/kg
19 | CCOC(=O)c1nc(O)c2cc3cc(Cl)ccc3nc2n1 | 0.4 mg/kg | 30 mg/kg | 

Row | SMILES | ED50 (Rattus norvegicus [1]) | ED50 (Rattus norvegicus [3]) | further results
20 | CCOC(=O)c1nc(O)c2cc3cc(OC)c(O)cc3nc2n1 | 1 mg/kg |  | ED50 (Rattus norvegicus [8]): > 3 mg/kg
21 | CCOC(=O)c1nc(O)c2cc3cc(OCC)c(OC)cc3nc2n1 | 0.002 mg/kg | 0.3 mg/kg | 
22 | CCOC(=O)c1nc(O)c2cc3cc(OC)c(OCC)cc3nc2n1 | 0.007 mg/kg | 2 mg/kg | 
23 | CCCCOC(=O)c1nc(O)c2cc3cc(O)c(OC)cc3nc2n1 | 0.008 mg/kg |  | ED50 (Rattus norvegicus [7]): 10 mg/kg
24 | CCOC(=O)c1nc(O)c2cc3cc(SC)ccc3nc2n1 | 0.1 mg/kg | 8 mg/kg | 
25 | CCOC(=O)c1nc2nc3cc(OC)c(OC)cc3cc2c(=O)n1C | 0.8 mg/kg |  | ED50 (Rattus norvegicus [5]): > 30 mg/kg
26 | COc1cc2cc3c(O)nc(C(C)=O)nc3nc2cc1OC | 2 mg/kg |  | ED50 (Rattus norvegicus [9]): > 10 mg/kg
27 | CCOC(=O)c1nc(O)c2cc3cc(OC)ccc3nc2n1 | 0.03 mg/kg | 20 mg/kg | 
28 | COc1cc2cc3c(O)nc(C(=O)[O-])nc3nc2cc1OC.[Na+] | 0.005 mg/kg | 10 mg/kg | 
29 | O=C([O-])c1cc(=O)c2c(OCC(O)COc3cccc4oc(C(=O)[O-])cc(=O)c34)cccc2o1.[Na+].[Na+] [CROMOLYN SODIUM] | 0.8 mg/kg |  | ED50 (Rattus norvegicus [5]): > 300 mg/kg
30 | CCOC(=O)c1nc(O)c2cc3c(Cl)cccc3nc2n1 | 0.2 mg/kg | 30 mg/kg | 
31 | CCOC(=O)c1nc(O)c2cc3ccc(OC)cc3nc2n1 | 0.8 mg/kg | 10 mg/kg | 
32 | COc1cc2cc3c(O)ncnc3nc2cc1OC | 3 mg/kg |  | 
33 | CCOC(=O)c1nc(O)c2cc3cc(OCC)c(OCC)cc3nc2n1 | 0.01 mg/kg | 1 mg/kg | 
34 | CCOC(=O)c1nc(O)c2cc3cc4c(cc3nc2n1)OCCO4 | 1 mg/kg |  | 
35 | COc1cc2nc3nc(C(=O)O)nc(O)c3cc2cc1O | < 0.01 mg/kg |  | ED50 (Rattus norvegicus [8]): > 3 mg/kg
36 | CCOC(=O)c1nc(O)c2cc3c(OC)ccc(OC)c3nc2n1 | 0.6 mg/kg | 30 mg/kg | 
37 | CCOC(=O)c1nc(O)c2cc3cc(Sc4ccc(OC)cc4)ccc3nc2n1 | 3 mg/kg | 30 mg/kg | 
38 | CCCCOc1cc2nc3nc(C(=O)OCC)nc(O)c3cc2cc1OCC | 0.3 mg/kg | 5 mg/kg | 

Row | SMILES | ED50 (Rattus norvegicus [1]) | ED50 (Rattus norvegicus [3]) | further results
39 | CCOC(=O)CNC(=O)c1nc(O)c2cc3cc(OC)c(OC)cc3nc2n1 | 6 mg/kg |  | 
40 | CCOC(=O)c1nc(O)c2cc3cc(O)c(OC)cc3nc2n1 | 0.001 mg/kg |  | ED50 (Rattus norvegicus [8]): > 10 mg/kg
41 | CCOC(=O)c1nc(O)c2cc3ccc(F)cc3nc2n1 | 0.3 mg/kg | 30 mg/kg | 
42 | CCOC(=O)c1nc(O)c2cc3ccc(OC)c(OC)c3nc2n1 | 0.2 mg/kg | 60 mg/kg | 
43 | CCNC(=O)c1nc(O)c2cc3ccccc3nc2n1 | 3 mg/kg |  | 
44 | COc1cc2cc3c(=O)[nH]c(=O)[nH]c3nc2cc1OC | 3 mg/kg |  | 
45 | COc1cc2cc3c(O)nc(C)nc3nc2cc1OC | 0.4 mg/kg | 1 mg/kg | 
46 | CCOC(=O)c1nc(O)c2c(-c3ccccc3)c3ccccc3nc2n1 | 0.3 mg/kg | 10 mg/kg | 
47 | CCc1nc(O)c2cc3cc(OC)c(OC)cc3nc2n1 | 3 mg/kg |  | ED50 (Rattus norvegicus [9]): > 60 mg/kg
48 | COc1cc2cc3c(O)nc(C(F)(F)F)nc3nc2cc1OC | > 10 mg/kg |  | 
49 | O=C(O)c1nc(O)c2cc3cc(O)ccc3nc2n1 | 0.01 mg/kg |  | ED50 (Rattus norvegicus [8]): > 10 mg/kg
50 | COc1cc2cc3c(O)nc(C(=O)NO)nc3nc2cc1OC | < 3 mg/kg |  | ED50 (Rattus norvegicus [9]): > 60 mg/kg
51 | COc1cc2cc3c(O)nc(C(=O)OCCO)nc3nc2cc1OC | < 0.03 mg/kg | 10 mg/kg | 
52 | CCOC(=O)c1nc(O)c2cc3cc(OCC)c(OCc4ccccc4)cc3nc2n1 | 0.9 mg/kg |  | ED50 (Rattus norvegicus [4]): > 30 mg/kg
53 | CCOC(=O)c1nc(O)c2cc3cc(OC)c(OC)c(OC)c3nc2n1 | 0.8 mg/kg | 10 mg/kg | 
54 | CCCCOC(=O)c1nc(O)c2cc3ccccc3nc2n1 | 0.06 mg/kg | 30 mg/kg | 
55 | CCOC(=O)c1nc(O)c2cc3cc4c(cc3nc2n1)OCO4 | 0.5 mg/kg | 30 mg/kg | 
56 | CCOC(=O)c1nc(O)c2cc3cc(OC)cc(OC)c3nc2n1 | 0.5 mg/kg | 30 mg/kg | 
